{"data": "Measured values of several laboratories", "target": "Cytochrome P450 1A2 (CYP1A2, Homo sapiens, UniProt P05177)", "observed": "enzyme activity", "mode": "inhibitor", "One construct used (P05177 1-516)": "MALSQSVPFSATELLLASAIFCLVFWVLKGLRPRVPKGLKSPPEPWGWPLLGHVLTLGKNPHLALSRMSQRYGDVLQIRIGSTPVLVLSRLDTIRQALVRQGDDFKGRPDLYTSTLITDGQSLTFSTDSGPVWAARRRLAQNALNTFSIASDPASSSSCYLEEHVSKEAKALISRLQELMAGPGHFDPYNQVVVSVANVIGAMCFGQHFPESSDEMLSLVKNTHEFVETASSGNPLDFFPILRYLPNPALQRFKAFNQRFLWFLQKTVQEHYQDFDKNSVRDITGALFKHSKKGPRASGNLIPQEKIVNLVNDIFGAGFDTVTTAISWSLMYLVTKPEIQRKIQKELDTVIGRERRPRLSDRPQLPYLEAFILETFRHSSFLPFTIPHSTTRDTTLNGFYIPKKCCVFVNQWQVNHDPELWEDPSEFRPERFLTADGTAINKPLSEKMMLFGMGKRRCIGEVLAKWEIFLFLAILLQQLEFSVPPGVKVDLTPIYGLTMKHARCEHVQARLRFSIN", "note": "Each line is one published result; the experiments were not run side by side. pIC50, pKi: −log10 of the molar value."}
{"Compound": "COc1ccc2c(Cc3ccccc3F)c3[n+](cc2c1OC)CCc1cc2c(cc1-3)OCO2", "quantity": "pIC50", "result": "< 5.00"}
{"Compound": "Cc1cc2c(F)c(Oc3ncnn4cc(OC[C@@H](C)O)c(C)c34)ccc2[nH]1", "assay": "fluorescence", "conditions": "15 min", "quantity": "pIC50", "result": 4.35}
{"Compound": "CCc1cc(/C(C)=N/OCc2ccc(C3CCCCC3)c(C(F)(F)F)c2)ccc1CN1CC(C(=O)O)C1", "test system": "human, liver microsomes", "conditions": "20 min", "quantity": "pIC50", "result": "< 5.96"}
{"Compound": "CCn1c(C(=O)N(C2CC2)C2CC2)cc2c3c(ncn3C)c(Nc3cc(C)n(C)n3)nc21", "test system": "human, liver microsomes", "quantity": "pKi", "result": 6.22}
{"Compound": "COc1ccn2c(Nc3ccccc3F)c(-c3ccncn3)nc2c1", "quantity": "pIC50", "result": 5.74}
{"Compound": "CCC(C)(C)C(=O)O[C@H]1C[C@@H](C)C=C2C=C[C@H](C)[C@H](CC[C@@H](O)C[C@@H](O)CC(=O)O)[C@H]21", "assay": "fluorescence", "quantity": "pIC50", "result": "< 4.00"}
{"Compound": "COc1ccc2c(Cc3ccccc3F)c3n(c(=O)c2c1OC)CCc1cc2c(cc1-3)OCO2", "quantity": "pIC50", "result": "< 5.00"}
{"Compound": "COc1ccc2[nH]c([S+]([O-])Cc3ncc(C)c(OC)c3C)nc2c1 (stereo not drawn)", "assay": "fluorescence", "quantity": "pIC50", "result": 3.95}
{"Compound": "C#Cc1ccc2c(=O)cc(-c3ccccc3)oc2c1", "conditions": "6 min, pH 7.6", "quantity": "pKi", "result": 6.28}
{"Compound": "N#Cc1ccnc(Oc2nn([C@H]3C[C@H](F)C3)c3ncnc(N)c23)c1", "test system": "human, liver microsomes", "conditions": "10 min", "quantity": "pIC50", "result": 4.68}
{"Compound": "C#Cc1cccc2oc(-c3ccccc3)cc(=O)c12", "conditions": "6 min, pH 7.6", "quantity": "pKi", "result": 6.09}
{"Compound": "CC(CN1c2ccccc2Sc2ccccc21)N(C)C (stereo not drawn)", "assay": "fluorescence", "quantity": "pIC50", "result": 6.00}
